Series [1] concerns β-hematin formation. Briefly: Detergent mediated β-hematin assay. The series is classed as biochemical. Conditions: cell-free detergent mediated assay; Fig. S4.
The subject of series [2] is intraerythrocytic stage P. falciparum (strain 3D7). The series can be described thus: In vitro antiplasmodial SYBR Green I-based fluorescence assay, 96 h, strain 3D7. The series is classed as cell-based, Plasmodium falciparum. Conditions: for IC50: 96 h; for inhibition: 3D7, read-out: inhibition of parasite proliferation at the single (highest) concentration tested. Summed up: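 Synchronous ring-stage parasites in O+ erythrocytes, 0.5% parasitemia and 1% hematocrit, in RPMI 1640 with HEPES, Glutamax, 11 mM glucose, 200 μM hypoxanthine, gentamicin and 0.6% Albumax II. […] Frozen at −80 °C, then SYBR Safe lysis (20 mM Tris pH 7.5, EDTA, saponin, Triton X-100). Fluorescence as % of untreated control; IC50 from four-parameter fit, mean ± SEM, n = 3.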

A short description of series [3]: Solubility in DMSO. The series is classed as physicochemical. Conditions: other compounds dissolved to 200 mM; these dissolved to between 10 and 100 mM.
Series [4] relates to [Na^+]cyt of isolated trophozoite-stage 3D7 parasites (PfATP4). The series can be described thus: Cytosolic Na+ measurements. The conditions noted are these: isolated 3D7 trophozoites; 13i 1 μM and 10 μM, cipargamin 50 nM; final 85–90 min. The series is classed as cell-based, Plasmodium falciparum. Summed up:
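Saponin-freed trophozoite-stage 3D7 parasites loaded with SBFI, in 96-well plates at 37 °C in saline (125 mM NaCl, 5 mM KCl, 1 mM MgCl2, 20 mM glucose, 25 mM HEPES, pH 7.1). Controls: DMSO solvent (0.1–0.2% v/v) and a PfATP4-inhibitor positive control. Final [Na+]cyt averaged over 85–90 min of exposure. Three independent experiments on separate days, mean + SEM, Dunnett's test versus DMSO.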

[5] abbreviates: Plasmodium falciparum, 3D7, 96 h, read-out: IC50 (P. falciparum proliferation), strain 3D7.

Read-outs that look alike come from different tables or passages of the source.

In the case of `COc1cc(C)ccc1NC(=S)c1ccc2ccccc2c1` [Compound 13b], the “effect on β-hematin formation” value in series [1] was “none”. For the same compound, the IC50 in series [2] (setting [5]) was found to be 23 µM. The inhibition in series [2] (Plasmodium falciparum) is over 50%.

For `S=C(Nc1ccccc1)c1nccc2ccccc12` [Compound 13d], the inhibition in series [2] (Plasmodium falciparum) is under 50%. Turning to `COc1cc(C)ccc1NC(=O)c1ccc2ccccc2c1` [Compound 12b], the “effect on β-hematin formation” value in series [1] is reported as “none”. Also, in series [2] (setting [5]), the IC50 was 38 µM. As to `COc1cc(C)ccc1NC(=O)c1nccc2ccccc12.Cl` [Compound 12j], the “reduction of antiplasmodial activity relative to 12a” value in series [2] (compared with isoquinoline carboxamide 12a, strain 3D7) is reported as “about 2 fold”. Further, the IC50 in series [2] (read-out: IC50 (P. falciparum proliferation), strain 3D7) turned out to be 136 µM. Take `CCN(CC)CCCC(C)Nc1ccnc2cc(Cl)ccc12` (stereo not shown) [chloroquine, Chloroquine, reference compound]: in series [1], the “effect on β-hematin formation” value is given as “inhibited”. As to `COc1cc(C)ccc1NC(=S)c1cnc2ccccc2c1` [Compound 13c], the IC50 in series [2] (setting [5]) was determined as 61 µM. Moreover, in series [2] (Plasmodium falciparum), the inhibition is over 50%. For the same compound, the “solubility in DMSO” value in series [3] is “lower solubility”. Turning to `COc1cc(C)ccc1NC(=S)c1nccc2ccccc12` [Compound 13a], in series [2] (Plasmodium falciparum), the inhibition is under 50%. Besides, the “inhibition of proliferation of P. falciparum” value in series [2] (at concentrations up to 200 μM, strain 3D7) was at most 50%. As to `S=C(Nc1ccccc1)c1cccnc1` [Compound 13h], in series [2] (Plasmodium falciparum), the inhibition was under 50%.

On to `COc1cc(C)ccc1NC(=O)c1cnc2ccccc2c1` [Compound 12c], for which the IC50 in series [2] (setting [5]) turned out to be 62 µM. In the case of `COc1cc(C)ccc1NC(=O)c1nccc2ccccc12` [Compound 12a], the IC50 in series [2] (setting [5]) was 69 µM. For the same compound, the “solubility in DMSO” value in series [3] was “lower solubility”.

As to `C[C@H]1Cc2c([nH]c3cc(Cl)c(F)cc23)[C@@]2(N1)C(=O)Nc1ccc(Cl)cc12` [cipargamin], in series [4], the “effect on [Na^+]cyt” value is given as “significant increase”.

These data come from PMC11068522 (International Journal for Parasitology: Drugs and Drug …, 2024).
